The values that follow come from ChEMBL document CHEMBL4477216, “Discovery and Optimization of Small Molecule Splicing Modifiers of Survival Motor Neuron 2 as a Treatment for Spinal Muscular Atrophy” (J Med Chem, 2016).

Molecules are shown by their SMILES.

Test [1] concerns Mus musculus. Nature of the test: In vivo inhibition of mRNA splicing of human SMN2 exon 7 in FVB.Cg-Tg(SMN2 delta 7 exon)4299Ahmb Tg(SMN2)89Ahmb Smn1tm1Msd/J mouse assessed as increase in SMN protein level in quadriceps at 1 mg/kg, ip qd administered on postnatal day 3 to day 9 by HTRF assay relative to control. It is filed as functional. More on the design: scale not given: the % may be the effect or the level left. The method in brief:
(§1)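 Homozygous Δ7 SMA mice were dosed IP once daily from PND3 to PND9 with compound or vehicle (100% DMSO solution, 2.5 mL/kg). Brain, spinal cord and quadriceps were homogenized in RIPA buffer with protease inhibitors. SMN was read by HTRF (anti-SMN d2 and Kryptate antibodies, overnight rt, 665/620 nm) and normalized to BCA total protein. Values are % change versus vehicle ±SD; 5-11 mice per group.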
Background: TR-FRET usually uses a lanthanide donor and a delayed reading to cut background.

In test [2] the test system is Mus musculus. Nature of the test: In vivo inhibition of mRNA splicing of human SMN2 exon 7 in FVB.Cg-Tg(SMN2 delta 7 exon)4299Ahmb Tg(SMN2)89Ahmb Smn1tm1Msd/J mouse assessed as median survival time at 20 mg/kg/day, po bid administered on postnatal day 24 (reference value: 14 days). It is filed as functional.
In test [3] the test system is Mus musculus. Nature of the test: In vivo inhibition of mRNA splicing of human SMN2 exon 7 in FVB.Cg-Tg(SMN2 delta 7 exon)4299Ahmb Tg(SMN2)89Ahmb Smn1tm1Msd/J mouse assessed as increase in SMN protein level in spinal cord at 3 mg/kg, ip qd administered on postnatal day 3 to day 9 by HTRF assay relative to control. More on the design: scale not given: the % may be the effect or the level left. It is filed as functional. The method in brief: as §1

Test [4] deals with Mus musculus. Nature of the test: In vivo inhibition of mRNA splicing of human SMN2 exon 7 in FVB.Cg-Tg(SMN2 delta 7 exon)4299Ahmb Tg(SMN2)89Ahmb Smn1tm1Msd/J mouse assessed as increase in SMN protein level in brain at 1 mg/kg, ip qd administered on postnatal day 3 to day 9 by HTRF assay relative to control. The class given is functional. More on the design: scale not given: the % may be the effect or the level left. The method in brief:
as §1

The subject of test [5] is Mus musculus. Nature of the test: In vivo inhibition of mRNA splicing of human SMN2 exon 7 in FVB.Cg-Tg(SMN2 delta 7 exon)4299Ahmb Tg(SMN2)89Ahmb Smn1tm1Msd/J mouse assessed as increase in SMN protein level in brain at 3 mg/kg, ip qd administered on postnatal day 3 to day 9 by HTRF assay relative to control. The class given is functional. More on the design: scale not given: the % may be the effect or the level left. The method in brief: as §1

Test [6] concerns Mus musculus. Nature of the test: In vivo inhibition of mRNA splicing of human SMN2 exon 7 in FVB.Cg-Tg(SMN2 delta 7 exon)4299Ahmb Tg(SMN2)89Ahmb Smn1tm1Msd/J mouse assessed as median survival time at 1 mg/kg/day, ip administered on postnatal day 3 to day 23 (reference value: 14 days). The class given is functional.
Test [7] deals with Mus musculus. Nature of the test: In vivo inhibition of mRNA splicing of human SMN2 exon 7 in FVB.Cg-Tg(SMN2 delta 7 exon)4299Ahmb Tg(SMN2)89Ahmb Smn1tm1Msd/J mouse assessed as increase in SMN protein level in spinal cord at 1 mg/kg, ip qd administered on postnatal day 3 to day 9 by HTRF assay relative to control. It is filed as functional. More on the design: scale not given: the % may be the effect or the level left. An outline of the steps: as §1

The subject of test [8] is Mus musculus. Nature of the test: In vivo inhibition of mRNA splicing of human SMN2 exon 7 in FVB.Cg-Tg(SMN2 delta 7 exon)4299Ahmb Tg(SMN2)89Ahmb Smn1tm1Msd/J mouse assessed as median survival time at 3 mg/kg/day, ip administered on postnatal day 3 to day 23 (reference value: 14 days). The class given is functional.
Test [9] is filed under the species Homo sapiens. Nature of the test: Inhibition of mRNA splicing of SMN2 exon 7 in GM03813 fibroblasts derived from SMA patient assessed as compound concentration required to increase SMN protein level by 1.5 times after 24 hrs by HTRF assay.
Test [10] has as its system Mus musculus. Nature of the test: In vivo inhibition of mRNA splicing of human SMN2 exon 7 in FVB.Cg-Tg(SMN2 delta 7 exon)4299Ahmb Tg(SMN2)89Ahmb Smn1tm1Msd/J mouse assessed as median survival time at 6 mg/kg/day, po bid administered on postnatal day 24 (reference value: 14 days). The class given is functional.
Test [11] is filed under the species Homo sapiens. Nature of the test: Inhibition of mRNA splicing of human SMN2 exon 7 transfected in HEK293H cells assessed as compound concentration required to increase full-length SMN2 mRNA level by 1.5 times after 24 hrs by RT-qPCR analysis relative to GAPDH. It is filed as cell-based. The method in brief: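 HEK293H cells stably carrying the SMN2 minigene (exon 6 to 5' exon 8 fused to firefly luciferase) were plated and held for 6 h, then treated 24 h in duplicate at varying concentrations (0.5% DMSO). Full-length minigene mRNA and GAPDH were quantified by TaqMan RT-qPCR using actual PCR efficiencies. Results were normalized to GAPDH and DMSO and expressed as fold change versus DMSO.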

The subject of test [12] is Mus musculus. Nature of the test: In vivo inhibition of mRNA splicing of human SMN2 exon 7 in FVB.Cg-Tg(SMN2 delta 7 exon)4299Ahmb Tg(SMN2)89Ahmb Smn1tm1Msd/J mouse assessed as median survival time at 0.6 mg/kg/day, po bid administered on postnatal day 24 (reference value: 14 days). It is filed as functional.
In test [13] the test system is Mus musculus. Nature of the test: In vivo inhibition of mRNA splicing of human SMN2 exon 7 in FVB.Cg-Tg(SMN2 delta 7 exon)4299Ahmb Tg(SMN2)89Ahmb Smn1tm1Msd/J mouse assessed as median survival time at 0.1 mg/kg/day, ip administered on postnatal day 3 to day 23 (reference value: 14 days). The class given is functional.
Test [14] has as its system Mus musculus. Nature of the test: In vivo inhibition of mRNA splicing of human SMN2 exon 7 in FVB.Cg-Tg(SMN2 delta 7 exon)4299Ahmb Tg(SMN2)89Ahmb Smn1tm1Msd/J mouse assessed as median survival time at 2 mg/kg/day, po bid administered on postnatal day 24 (reference value: 14 days). The class given is functional.
Test [15] has as its system Mus musculus. Nature of the test: In vivo inhibition of mRNA splicing of human SMN2 exon 7 in FVB.Cg-Tg(SMN2 delta 7 exon)4299Ahmb Tg(SMN2)89Ahmb Smn1tm1Msd/J mouse assessed as increase in SMN protein level in brain at 0.03 mg/kg, ip qd administered on postnatal day 3 to day 9 by HTRF assay relative to control. It is filed as functional. The arrangement: scale not given: the % may be the effect or the level left. An outline of the steps:
as §1

Test [16] concerns Mus musculus. Nature of the test: In vivo inhibition of mRNA splicing of human SMN2 exon 7 in FVB.Cg-Tg(SMN2 delta 7 exon)4299Ahmb Tg(SMN2)89Ahmb Smn1tm1Msd/J mouse assessed as increase in SMN protein level in spinal cord at 0.03 mg/kg, ip qd administered on postnatal day 3 to day 9 by HTRF assay relative to control. The class given is functional. The arrangement: scale not given: the % may be the effect or the level left. An outline of the steps: as §1

In test [17] the test system is Mus musculus. Nature of the test: In vivo inhibition of mRNA splicing of human SMN2 exon 7 in FVB.Cg-Tg(SMN2 delta 7 exon)4299Ahmb Tg(SMN2)89Ahmb Smn1tm1Msd/J mouse assessed as increase in SMN protein level in quadriceps at 0.03 mg/kg, ip qd administered on postnatal day 3 to day 9 by HTRF assay relative to control. It is filed as functional. More on the design: scale not given: the % may be the effect or the level left. The method in brief:
as §1

Turning to `Cc1cn2nc(-c3cc(=O)n4cc(N5CCN(C)CC5)ccc4n3)cc2c(C)n1`, the Activity in the test with Mus musculus [1] is reported as 129%; in the test with Mus musculus [3] it was 189%; with Mus musculus [4] it was 149%; in the test on Mus musculus [5], 230%; in the test with Mus musculus [7], 123%. For the same molecule, the MST in the test on Mus musculus [2] was above 190 days; in the test with Mus musculus [6], 45 days; in the test on Mus musculus [8] it was above 190 days; with Mus musculus [10] it was 45 days. The EC1.5 in the test listed under Homo sapiens [9] turned out to be 160 nM; in the test filed under Homo sapiens [11], 35 nM.
Consider `Cc1cn2cc(-c3cc4ccc(N5CCN(C)CC5)cc4c(=O)o3)nc2c(C)n1`, for which the MST in the test on Mus musculus [12], in the test on Mus musculus [13] and with Mus musculus [14] was above 100 days in each case. Further, the Activity is 343% with Mus musculus [1]; 284% in the test with Mus musculus [3]; 345% in the test with Mus musculus [4]; 395% in the test on Mus musculus [5]; 203% in the test on Mus musculus [7].
For the molecule `CCN1CCN(c2ccc3cc(-c4cn5cc(C)nc(C)c5n4)c(=O)oc3c2)C[C@@H]1C`, the values for the Activity in the test with Mus musculus [15], with Mus musculus [16] and in the test with Mus musculus [17] were -10%, 7% and -3%, respectively. Also, the MST is 34 days in the test on Mus musculus [12]; 34 days in the test on Mus musculus [13]; above 150 days in the test on Mus musculus [6]; above 150 days with Mus musculus [10]; above 55 days in the test with Mus musculus [14]. Also, the EC1.5 in the test listed under Homo sapiens [9] is 44 nM.
